Experimental data as given in ChEMBL document CHEMBL2311367, “Synthesis, biological evaluation, and molecular modeling of glycyrrhizin derivatives as potent high-mobility group box-1 inhibitors with anti-heart-failure activity in vivo” (J Med Chem, 2013).
Where a chain is given by its changes, count along the chain named. Calls of active or inactive are those of the source. The rule behind the calls is not given here.

Key:
[1] = molecular target: T1, High mobility group protein B1 (Homo sapiens, UniProt P09429); assay: Binding affinity to HMGB1 (unknown origin)
T1 sequence (P09429 whole entry): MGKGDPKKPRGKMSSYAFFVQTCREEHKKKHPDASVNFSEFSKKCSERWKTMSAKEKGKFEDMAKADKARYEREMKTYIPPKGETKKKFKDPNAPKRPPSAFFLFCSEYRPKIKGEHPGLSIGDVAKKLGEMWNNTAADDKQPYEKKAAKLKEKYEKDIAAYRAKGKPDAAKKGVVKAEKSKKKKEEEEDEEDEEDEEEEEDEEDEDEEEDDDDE

[2] = molecular target: T2, High mobility group protein B1 (Mus musculus) (UniProt P63158); assay: Inhibition of HMGB1 in mouse RAW264.7 cells assessed as LPS-induced TNFalpha release treated for 2 hrs prior to LPS-challenge measured after 16 hrs by ELISA; format: cell-based
T2 sequence (whole entry): T1 sequence (P09429 whole entry) with E189D, D202E
Procedure, shortened: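 RAW 264.7 murine macrophage-like cells grown in RPMI 1640 with 10% heat-inactivated FBS and 2 mM glutamine, 5% CO2. Compounds or HMGB1 neutralizing antibody added 2 h before LPS (0.01 ng/mL), then 16 h stimulation; TNF-α in supernatant measured by ELISA. Each compound run at least twice in triplicate; ED50 given with 95% confidence interval.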

Mus musculus [3] = assay: Cardioprotective activity against DOX-induced acute heart failure DCM in ip dosed C57BL/6J mouse model assessed as increase in ejection fraction administered qd from day 10 post DOX-challenge measured after 50 days by echocardiography; format: functional, organism-based
Mus musculus [4] = assay: Cardioprotective activity against DOX-induced acute heart failure DCM in ip dosed C57BL/6J mouse model assessed as improvement in the maximum descending rate of the LV pressure administered qd from day 10 post DOX-challenge measured after 50 days by echocardiography; format: functional, organism-based
Mus musculus [5] = assay: Cardioprotective activity against DOX-induced acute heart failure DCM in ip dosed C57BL/6J mouse model assessed as increase in survival rate administered qd from day 10 post DOX-challenge measured after 50 days by echocardiography; format: functional, organism-based
Mus musculus [6] = assay: Cardioprotective activity against DOX-induced acute heart failure DCM in ip dosed C57BL/6J mouse model assessed as improvement in the maximum ascending rate of the LV pressure administered qd from day 10 post DOX-challenge measured after 50 days by echocardiography; format: functional, organism-based
Mus musculus [7] = assay: Cardioprotective activity against DOX-induced acute heart failure DCM in ip dosed C57BL/6J mouse model assessed as increase in fractional shortening administered qd from day 10 post DOX-challenge measured after 50 days by echocardiography; format: functional, organism-based
Mus musculus [8] = assay: Cardioprotective activity against DOX-induced chronic heart failure DCM ip dosed C57BL/6J mouse model assessed as improvement of LV diastolic anterior wall administered qd from day 70 post DOX challenge measured after 35 days; format: functional, organism-based
Mus musculus [9] = assay: Cardioprotective activity against DOX-induced chronic heart failure DCM ip dosed C57BL/6J mouse model assessed as improvement of diastolic interventricular septum administered qd from day 70 post DOX challenge measured after 35 days; format: functional, organism-based
Mus musculus [10] = assay: Cardioprotective activity against DOX-induced chronic heart failure DCM ip dosed C57BL/6J mouse model assessed as increase in survival rate administered qd from day 70 post DOX challenge measured after 35 days; format: functional, organism-based
Procedure, shortened: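 Chronic DOX model: ip DOX at 3.5 mg/kg weekly for 8 weeks, then once-daily treatment with the indicated agent beginning two weeks after the last DOX dose. Survival followed by Kaplan-Meier curves and compared with a log rank test, n = 20/group.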

Mus musculus [11] = assay: Cardioprotective activity against DOX-induced chronic heart failure DCM ip dosed C57BL/6J mouse model assessed as improvement of ejection fraction administered qd from day 70 post DOX challenge measured after 35 days; format: functional, organism-based
Mus musculus [12] = assay: Cardioprotective activity against DOX-induced chronic heart failure DCM ip dosed C57BL/6J mouse model assessed as improvement of fractional shortening administered qd from day 70 post DOX challenge measured after 35 days; format: functional, organism-based
Mus musculus [13] = assay: Cardioprotective activity against DOX-induced chronic heart failure DCM ip dosed C57BL/6J mouse model assessed as improvement of systolic interventricular septum administered qd from day 70 post DOX challenge measured after 35 days; format: functional, organism-based

Structure (SMILES) | ED50 [2] [µM] | Activity (Mus musculus [3]) | Activity (Mus musculus [4]) | Activity (Mus musculus [5]) | Activity (Mus musculus [6]) | Activity (Mus musculus [7]) | other results
CC1(C)[C@@H](O[C@H]2O[C@H](C(=O)O)[C@@H](O)[C@H](O)[C@H]2O[C@@H]2O[C@H](C(=O)O)[C@@H](O)[C@H](O)[C@H]2O)CC[C@]2(C)[C@H]3C(=O)C=C4[C@@H]5C[C@@](C)(C(=O)O)CC[C@]5(C)CC[C@@]4(C)[C@]3(C)CC[C@@H]12 [GLYCYRRHIZIN] | 70 | – | – | – | – | – | Kd [1]: 150 µM
CC1(C)[C@@H](O[C@H]2O[C@H](C(=O)O)[C@@H](O)[C@H](O)[C@H]2O[C@@H]2O[C@H](C(=O)O)[C@@H](O)[C@H](O)[C@H]2O)CC[C@]2(C)[C@H]3C(=O)C=C4[C@@H]5C[C@@](C)(CN[C@@H](Cc6ccc(O)cc6)C(=O)O)CC[C@]5(C)CC[C@@]4(C)[C@]3(C)CC[C@@H]12 | – | – | – | – | – | – | inhibition [2]: inactive
CC1(C)[C@@H](O[C@H]2O[C@H](C(=O)O)[C@@H](O)[C@H](O)[C@H]2O[C@@H]2O[C@H](C(=O)O)[C@@H](O)[C@H](O)[C@H]2O)CC[C@]2(C)[C@H]3C(=O)C=C4[C@@H]5C[C@@](C)(CNCC(=O)O)CC[C@]5(C)CC[C@@]4(C)[C@]3(C)CC[C@@H]12 | – | inactive | inactive | inactive | inactive | inactive | inhibition [2]: inactive
CCCNC[C@@]1(C)CC[C@]2(C)CC[C@]3(C)C(=CC(=O)[C@@H]4[C@@]5(C)CC[C@H](O[C@H]6O[C@H](C(=O)O)[C@@H](O)[C@H](O)[C@H]6O[C@@H]6O[C@H](C(=O)O)[C@@H](O)[C@H](O)[C@H]6O)C(C)(C)[C@@H]5CC[C@]43C)[C@@H]2C1 | 226 | – | – | – | – | – | –
CC1(C)[C@@H](O[C@H]2O[C@H](C(=O)O)[C@@H](O)[C@H](O)[C@H]2O[C@@H]2O[C@H](C(=O)O)[C@@H](O)[C@H](O)[C@H]2O)CC[C@]2(C)[C@H]3C(=O)C=C4[C@@H]5C[C@@](C)(CN[C@@H](Cc6c[nH]c7ccccc67)C(=O)O)CC[C@]5(C)CC[C@@]4(C)[C@]3(C)CC[C@@H]12 | 144 | Active | Active | Active | Active | Active | –
CC1(C)[C@@H](O[C@H]2O[C@H](C(=O)O)[C@@H](O)[C@H](O)[C@H]2O[C@@H]2O[C@H](C(=O)O)[C@@H](O)[C@H](O)[C@H]2O)CC[C@]2(C)[C@H]3C(=O)C=C4[C@@H]5C[C@@](C)(CN[C@@H](CCC(=O)O)C(=O)O)CC[C@]5(C)CC[C@@]4(C)[C@]3(C)CC[C@@H]12 | 141 | Active | Active | Active | Active | Active | Activity (Mus musculus [8]): Active; Activity (Mus musculus [9]): Active; Activity (Mus musculus [10]): Active; Activity (Mus musculus [11]): Active; Activity (Mus musculus [12]): Active; Activity (Mus musculus [13]): Active
C[C@H](NC[C@@]1(C)CC[C@]2(C)CC[C@]3(C)C(=CC(=O)[C@@H]4[C@@]5(C)CC[C@H](O[C@H]6O[C@H](C(=O)O)[C@@H](O)[C@H](O)[C@H]6O[C@@H]6O[C@H](C(=O)O)[C@@H](O)[C@H](O)[C@H]6O)C(C)(C)[C@@H]5CC[C@]43C)[C@@H]2C1)C(=O)O | 337 | inactive | Active | inactive | Active | – | –
CC1(C)[C@@H](O[C@H]2O[C@H](C(=O)O)[C@@H](O)[C@H](O)[C@H]2O[C@@H]2O[C@H](C(=O)O)[C@@H](O)[C@H](O)[C@H]2O)CC[C@]2(C)[C@H]3C(=O)C=C4[C@@H]5C[C@@](C)(CNC6CCCCC6)CC[C@]5(C)CC[C@@]4(C)[C@]3(C)CC[C@@H]12 | 193 | – | – | – | – | – | –
CC1(C)[C@@H](O[C@H]2O[C@H](C(=O)O)[C@@H](O)[C@H](O)[C@H]2O[C@@H]2O[C@H](C(=O)O)[C@@H](O)[C@H](O)[C@H]2O)CC[C@]2(C)[C@H]3C(=O)C=C4[C@@H]5C[C@@](C)(CN[C@@H](CC(=O)O)C(=O)O)CC[C@]5(C)CC[C@@]4(C)[C@]3(C)CC[C@@H]12 | 144 | Active | Active | Active | Active | Active | Activity (Mus musculus [8]): inactive; Activity (Mus musculus [9]): inactive; Activity (Mus musculus [10]): inactive; Activity (Mus musculus [11]): inactive; Activity (Mus musculus [12]): inactive; Activity (Mus musculus [13]): inactive
CC1(C)[C@@H](O[C@H]2O[C@H](C(=O)O)[C@@H](O)[C@H](O)[C@H]2O[C@@H]2O[C@H](C(=O)O)[C@@H](O)[C@H](O)[C@H]2O)CC[C@]2(C)[C@H]3C(=O)C=C4[C@@H]5C[C@@](C)(CN[C@@H](CO)C(=O)O)CC[C@]5(C)CC[C@@]4(C)[C@]3(C)CC[C@@H]12 | 161 | Active | Active | Active | Active | Active | –
CC1(C)[C@@H](O[C@H]2O[C@H](C(=O)O)[C@@H](O)[C@H](O)[C@H]2O[C@@H]2O[C@H](C(=O)O)[C@@H](O)[C@H](O)[C@H]2O)CC[C@]2(C)[C@H]3C(=O)C=C4[C@@H]5C[C@@](C)(CN[C@@H](Cc6ccccc6)C(=O)O)CC[C@]5(C)CC[C@@]4(C)[C@]3(C)CC[C@@H]12 | – | – | – | – | – | – | inhibition [2]: inactive
